Reference: ChEMBL document CHEMBL1764983, “Structure-activity study to develop cationic lipid-conjugated haloperidol derivatives as a new class of anticancer therapeutics” (J Med Chem, 2011)
Activity calls are given as the source filed them. The calls are words filed in the database; no cut-off is given here.

Tests used:
MDA-MB-231 [1] = experiment: Cytotoxicity against human MDA-MB-231 cells expressing sigma receptor at 0.5 to 50 uM after 48 hrs by MTT assay; format: functional, cell-based
How it was run: (§1)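 MTT reduction assay. Cells grown in RPMI-1640 with 10% FBS at 37 °C, 5% CO₂, and used at 85-90% confluency. Seeded at 5000 cells/well 18-24 h ahead, then exposed continuously for 48 h in triplicate wells. Working solutions made in 10% FBS medium with DMSO ≤1%. Cells washed before MTT.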

MCF7 [2] = experiment: Cytotoxicity against human MCF7 cells expressing sigma receptor at 0.5 to 50 uM after 48 hrs by MTT assay; format: functional, cell-based; how it was run: as §1
HUVEC [3] = experiment: Induction of apoptosis in HUVEC assessed as increase of cleaved caspase 3 expression at 10 uM after 24 hrs by Western blotting; format: functional, cell-based; settings: Homo sapiens
How it was run: (§2)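 B16F10 cells (in RPMI) and HUVEC (passages 2-3, in EBM with bullet kit minus serum) exposed to 10 μM compound or left untreated for 24 h under charcoal-stripped serum conditions. Whole-cell lysates made in cold RIPA (pH 7.4) with phosphatase/protease inhibitors and 2 mM vanadate. SDS-PAGE gradient gel, PVDF transfer, probed for caspase 3, Bax, Bcl-2, Akt, pAkt and β-actin with HRP-chemiluminescence detection.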

B16-F10 [4] = experiment: Induction of apoptosis in mouse B16F10 cells expressing sigma receptor assessed as early apoptotic cells using annexin V/propidium iodide staining at 5 uM after 24 hrs by flow cytometry (reference value: 0.92%); format: functional
B16-F10 [5] = experiment: Antitumor activity against mouse B16F10 cells expressing sigma receptor xenografted in C57BL6/J mouse assessed as tumor regression at 7.5 mg/kg, ip administered 5 times with gap 2 to 3 days; format: functional, organism-based; design: dose 7.5 mg/kg
How it was run: (§3)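 Male C57BL6/J mice, 6-8 weeks old, given 2 × 10⁵ B16F10 cells s.c. in the lower right abdomen. From day 11, groups of four mice received 7.5 mg/kg i.p. in PBS with 10% DMSO, five injections 2-3 days apart. Tumours measured three times a week; volume = 0.5ab². Tumours excised on day 23, cut as 10 μm cryosections, fixed and fluorometric TUNEL-stained.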

COS-1 [6] = experiment: Induction of apoptosis in against african green monkey COS1 cells expressing sigma receptor assessed as late apoptotic cells using annexin V/propidium iodide staining at 5 uM after 24 hrs by flow cytometry (reference value: 0.04%); format: cell-based; settings: chlorocebus aethiops, cos-1, 24 h
COS-1 [7] = experiment: Induction of apoptosis in against african green monkey COS1 cells expressing sigma receptor assessed as necrotic cells using annexin V/propidium iodide staining at 5 uM after 24 hrs by flow cytometry (reference value: 0.08%); format: cell-based; settings: chlorocebus aethiops, cos-1, 24 h
B16-F10 [8] = experiment: Induction of apoptosis in mouse B16F10 cells expressing sigma receptor assessed as phosphorylated Akt level at 10 uM after 24 hrs by Western blotting; format: functional, cell-based; how it was run: as §2
B16-F10 [9] = experiment: Induction of apoptosis in mouse B16F10 cells expressing sigma receptor assessed as increase of Bax protein expression at 10 uM after 24 hrs by Western blotting; format: functional, cell-based; how it was run: as §2
HUVEC [10] = experiment: Induction of apoptosis in HUVEC assessed as phosphorylated Akt level at 10 uM after 24 hrs by Western blotting; format: functional, cell-based; settings: Homo sapiens; how it was run: as §2
B16-F10 [11] = experiment: Induction of apoptosis in mouse B16F10 cells expressing sigma receptor assessed as increase of Bax/Bcl-2 protein ratio at 10 uM after 24 hrs by Western blotting; format: functional, cell-based; how it was run: as §2
B16-F10 [12] = experiment: Induction of apoptosis in mouse B16F10 cells expressing sigma receptor assessed as late apoptotic cells using annexin V/propidium iodide staining at 5 uM after 24 hrs by flow cytometry (reference value: 1.21%); format: functional
COS-1 [13] = experiment: Induction of apoptosis in against african green monkey COS1 cells expressing sigma receptor assessed as early apoptotic cells using annexin V/propidium iodide staining at 5 uM after 24 hrs by flow cytometry (reference value: 0.06%); format: cell-based; settings: chlorocebus aethiops, cos-1, 24 h
MCF7 [14] = experiment: Cytotoxicity against human MCF7 cells expressing sigma receptor after 48 hrs by MTT assay; format: functional, cell-based; settings: MCF7, 48 h; how it was run: as §1
MDA-MB-231 [15] = experiment: Cytotoxicity against human MDA-MB-231 cells expressing sigma receptor after 48 hrs by MTT assay; format: functional, cell-based; settings: MDA-MB-231, 48 h; how it was run: as §1
HEK293 [16] = experiment: Cytotoxicity against human HEK293 cells expressing sigma receptor after 48 hrs by MTT assay; format: cell-based; settings: HEK293, 48 h; how it was run: as §1
B16-F10 [17] = experiment: Induction of apoptosis in mouse B16F10 cells expressing sigma receptor assessed as viable cells using annexin V/propidium iodide staining at 5 uM after 24 hrs by flow cytometry (reference value: 98.30%); format: functional
MCF7 [18] = experiment: Induction of apoptosis in human MCF7 cells expressing sigma receptor assessed as late apoptotic cells using annexin V/propidium iodide staining at 5 uM after 24 hrs by flow cytometry (reference value: 1.48%); format: functional
[19] = Induction of apoptosis in human HEK293 cells expressing sigma receptor assessed as viable cells using annexin V/propidium iodide staining at 5 uM after 24 hrs by flow cytometry (reference value: 99.76%); format: cell-based; settings: read-out: Activity
MCF7 [20] = experiment: Induction of apoptosis in human MCF7 cells expressing sigma receptor assessed as necrotic cells using annexin V/propidium iodide staining at 5 uM after 24 hrs by flow cytometry (reference value: 0.27%); format: functional
B16-F10 [21] = experiment: Induction of apoptosis in mouse B16F10 cells expressing sigma receptor assessed as increase of cleaved caspase 3 expression at 10 uM after 24 hrs by Western blotting; format: functional, cell-based; how it was run: as §2
B16-F10 [22] = experiment: Induction of apoptosis in mouse B16F10 cells expressing sigma receptor assessed as necrotic cells using annexin V/propidium iodide staining at 5 uM after 24 hrs by flow cytometry (reference value: 0.25%); format: functional
B16-F10 [23] = experiment: Cytotoxicity against mouse B16F10 cells expressing sigma receptor after 48 hrs by MTT assay; format: functional, cell-based; settings: B16-F10, 48 h; how it was run: as §1
MCF7 [24] = experiment: Induction of apoptosis in human MCF7 cells expressing sigma receptor assessed as early apoptotic cells using annexin V/propidium iodide staining at 5 uM after 24 hrs by flow cytometry (reference value: 0.92%); format: functional
MCF7 [25] = experiment: Induction of apoptosis in human MCF7 cells expressing sigma receptor assessed as viable cells using annexin V/propidium iodide staining at 5 uM after 24 hrs by flow cytometry (reference value: 97.33%); format: functional
MCF7 [26] = experiment: Cytotoxicity against sigma receptor depleted human MCF7 cells assessed as cell viability at 10 uM after 48 hrs by MTT assay in presence of siRNA treated for 4 hrs before compound challenge
HEK293 [27] = experiment: Induction of apoptosis in human HEK293 cells expressing sigma receptor assessed as early apoptotic cells using annexin V/propidium iodide staining at 5 uM after 24 hrs by flow cytometry (reference value: […]); format: cell-based; settings: hek293, 24 h
[28] = Induction of apoptosis in against african green monkey COS1 cells expressing sigma receptor assessed as viable cells using annexin V/propidium iodide staining at 5 uM after 24 hrs by flow cytometry (reference value: 99.82%); format: cell-based; settings: chlorocebus aethiops, COS-1 cells expressing sigma receptor; read-out: Activity
HEK293 [29] = experiment: Induction of apoptosis in human HEK293 cells expressing sigma receptor assessed as necrotic cells using annexin V/propidium iodide staining at 5 uM after 24 hrs by flow cytometry (reference value: 0.06%); format: cell-based; settings: hek293, 24 h
COS-1 [30] = experiment: Cytotoxicity against african green monkey COS1 cells expressing sigma receptor after 48 hrs by MTT assay; format: cell-based; settings: Chlorocebus aethiops, COS-1, 48 h; how it was run: as §1
HEK293 [31] = experiment: Induction of apoptosis in human HEK293 cells expressing sigma receptor assessed as late apoptotic cells using annexin V/propidium iodide staining at 5 uM after 24 hrs by flow cytometry (reference value: […]); format: cell-based; settings: hek293, 24 h
ZR-75-1 = experiment: Cytotoxicity against human ZR-75-1 cells expressing sigma receptor after 48 hrs by MTT assay; format: functional, cell-based; settings: ZR-75-1, 48 h; how it was run: as §1
HUVEC [32] = experiment: Induction of apoptosis in HUVEC assessed as increase of Bax/Bcl-2 protein ratio at 10 uM after 24 hrs by Western blotting; format: functional, cell-based; settings: Homo sapiens; how it was run: as §2
B16-F10 [33] = experiment: Induction of apoptosis in mouse B16F10 cells expressing sigma receptor assessed as decrease of Bcl-2 protein expression at 10 uM after 24 hrs by Western blotting; format: functional, cell-based; how it was run: as §2
B16-F10 [34] = experiment: Antitumor activity against mouse B16F10 cells expressing sigma receptor xenografted in C57BL6/J mouse assessed as increase of apoptotic region in tumor at 7.5 mg/kg, ip administered 5 times with gap 2 to 3 days by TUNEL assay; format: functional, organism-based; design: dose 7.5 mg/kg; how it was run: as §3

CCCCCCCCCCCC[N+](C)(CCCCCCCCCCCC)CC(=O)NCCC(=O)OC1(c2ccc(Cl)cc2)CCN(CCCC(=O)c2ccc(F)cc2)CC1
Activity (MDA-MB-231 [1]): Active
Activity (MCF7 [2]): Active

CCCCCCCCCCCCCCCC[N+](C)(CCCCCCCCCCCCCCCC)CC(=O)NCCC(=O)OC1(c2ccc(Cl)cc2)CCN(CCCC(=O)c2ccc(F)cc2)CC1
Activity (MDA-MB-231 [1]): Active
Activity (MCF7 [2]): Active

CCCCCCCC[N+](C)(CCCCCCCC)CC(=O)NCCC(=O)OC1(c2ccc(Cl)cc2)CCN(CCCC(=O)c2ccc(F)cc2)CC1.[Cl-]
Activity (HUVEC [3]): Active
Activity (B16-F10 [4]): 4.1%
Activity (B16-F10 [5]): Active
Activity (COS-1 [6]): 0.06%
Activity (COS-1 [7]): 0.12%
Activity (B16-F10 [8]): Active
Activity (B16-F10 [9]): Active
Activity (HUVEC [10]): Active
Activity (B16-F10 [11]): Active
Activity (B16-F10 [12]): 53.41%
Activity (COS-1 [13]): 0.11%
IC50 (MCF7 [14]): 2500 nM
IC50 (MDA-MB-231 [15]): 2500 nM
IC50 (HEK293 [16]): 7000 nM
Activity (B16-F10 [17]): 41.47%
Activity (MCF7 [18]): 33.2%
Activity (MDA-MB-231 [1]): Active
viability at 24 h, 5 µM [19]: 99.6%
Activity (MCF7 [20]): 14.35%
Activity (B16-F10 [21]): Active
Activity (B16-F10 [22]): 1.03%
Activity (MCF7 [2]): Active
IC50 (B16-F10 [23]): 2500 nM
Activity (MCF7 [24]): 5.02%
Activity (MCF7 [25]): 47.43%
viability at 10 µM (MCF7 [26]): 25%
Activity (HEK293 [27]): 0.14%
viability at 24 h, 5 µM [28]: 99.7%
Activity (HEK293 [29]): 0.14%
IC50 (COS-1 [30]): 7000 nM
Activity (HEK293 [31]): 0.15%
IC50 (ZR-75-1): 2500 nM
Activity (HUVEC [32]): Active
Activity (B16-F10 [33]): Active
Activity (B16-F10 [34]): Active

O=C(CCCN1CCC(O)(c2ccc(Cl)cc2)CC1)c1ccc(F)cc1 [HALOPERIDOL]
Activity (B16-F10 [4]): 0.29%
Activity (COS-1 [6]): 0.16%
Activity (COS-1 [7]): 0.17%
Activity (B16-F10 [12]): 0.95%
Activity (COS-1 [13]): 0.11%
Activity (B16-F10 [17]): 97.17%
Activity (MCF7 [18]): 1.74%
Activity (MDA-MB-231 [1]): Active
viability at 24 h, 5 µM [19]: 99.6%
Activity (MCF7 [20]): 0.09%
Activity (B16-F10 [22]): 1.58%
Activity (MCF7 [2]): Active
Activity (MCF7 [24]): 0.51%
Activity (MCF7 [25]): 97.66%
Activity (HEK293 [27]): 0.11%
viability at 24 h, 5 µM [28]: 99.6%
Activity (HEK293 [29]): 0.07%
Activity (HEK293 [31]): 0.18%

CCCC[N+](C)(CCCC)CC(=O)NCCC(=O)OC1(c2ccc(Cl)cc2)CCN(CCCC(=O)c2ccc(F)cc2)CC1
Activity (MDA-MB-231 [1]): Active
Activity (MCF7 [2]): Active
